Common to all, as to format: cell-based, CHO
The target in data set [1] is T1, 1,25-dihydroxyvitamin D(3) 24-hydroxylase, mitochondrial (Homo sapiens, UniProt Q07973).
T1 sequence (Q07973 whole entry): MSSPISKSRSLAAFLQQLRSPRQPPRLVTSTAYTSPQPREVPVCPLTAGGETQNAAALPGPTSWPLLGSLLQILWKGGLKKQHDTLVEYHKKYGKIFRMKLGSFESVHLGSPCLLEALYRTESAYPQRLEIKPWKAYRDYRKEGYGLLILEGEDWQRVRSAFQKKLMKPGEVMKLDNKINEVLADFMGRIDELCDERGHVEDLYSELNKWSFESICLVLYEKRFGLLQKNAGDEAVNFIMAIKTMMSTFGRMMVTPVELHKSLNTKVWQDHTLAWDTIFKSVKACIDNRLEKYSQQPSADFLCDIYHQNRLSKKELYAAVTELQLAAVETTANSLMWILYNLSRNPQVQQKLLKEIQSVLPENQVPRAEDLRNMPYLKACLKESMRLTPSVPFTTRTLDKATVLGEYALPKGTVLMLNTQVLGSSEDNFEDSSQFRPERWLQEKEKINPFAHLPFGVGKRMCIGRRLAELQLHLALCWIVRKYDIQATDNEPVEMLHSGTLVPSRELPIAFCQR
The data set is described as follows: Inhibition of CYP24A1 expressed in […].

Data set [2] has as its target 1,25-dihydroxyvitamin D(3) 24-hydroxylase, mitochondrial (Homo sapiens, UniProt Q07973, M416T). The data set is described as follows: Inhibition of CYP24A1 M416T mutant expressed in […]. In short, it runs like this:
(§1)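 V79-4 Chinese hamster lung fibroblasts stably expressing wild-type or mutant (L148F, M416T) CYP24A1 were grown in DMEM with FCS, antibiotics and hygromycin at 5% CO₂, then subcultured into 6-well plates for 24 h. Incubation was for 6 h in 1% BSA DMEM with 100,000 CPM/well [1β-³H]1α,25-(OH)₂D₃ and DPPD antioxidant. Inhibitors, from ethanol stocks, were tested at 10⁻⁴–10⁻⁷ M. Methanol stopped the reaction, followed by scintillation counting.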

Data set [3] has as its target 1,25-dihydroxyvitamin D(3) 24-hydroxylase, mitochondrial (Homo sapiens, UniProt Q07973, L148F). The data set is described as follows: Inhibition of CYP24A1 L148F mutant expressed in […]. The gist of the method: as §1
Data set [4] concerns the target T2, Sterol 26-hydroxylase, mitochondrial (Homo sapiens, UniProt Q02318).
T2 sequence (Q02318 whole entry): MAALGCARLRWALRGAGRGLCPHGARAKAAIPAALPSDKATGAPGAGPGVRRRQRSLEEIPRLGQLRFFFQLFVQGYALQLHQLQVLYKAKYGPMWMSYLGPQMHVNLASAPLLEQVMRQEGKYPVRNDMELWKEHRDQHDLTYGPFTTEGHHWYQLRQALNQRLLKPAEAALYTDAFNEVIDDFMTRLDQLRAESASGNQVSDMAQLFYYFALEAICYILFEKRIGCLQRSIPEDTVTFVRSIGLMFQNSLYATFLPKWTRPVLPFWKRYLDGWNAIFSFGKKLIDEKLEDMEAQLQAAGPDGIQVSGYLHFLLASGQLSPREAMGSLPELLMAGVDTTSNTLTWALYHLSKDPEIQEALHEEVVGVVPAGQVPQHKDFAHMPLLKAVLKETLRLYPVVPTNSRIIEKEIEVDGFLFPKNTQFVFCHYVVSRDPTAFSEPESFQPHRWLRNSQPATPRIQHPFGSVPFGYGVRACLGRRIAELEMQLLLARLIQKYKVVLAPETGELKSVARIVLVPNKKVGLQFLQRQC
The data set is described as follows: Inhibition of CYP27A1 expressed in […]. In short, it runs like this:
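V79-4 fibroblasts stably expressing wild-type CYP27A1 were cultured in supplemented DMEM and plated in 6-well plates 24 h before use. They were incubated for 24 h in 1% BSA DMEM with 1α-OH-D₃ substrate plus DPPD, with inhibitors at four concentrations (10⁻⁴–10⁻⁷ M). No-inhibitor, dead-cell and no-cell controls were included. Methanol stopped the reaction, then Bligh-Dyer extraction and silica HPLC with photodiode-array detection quantified the metabolite.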

Sequence of 1,25-dihydroxyvitamin D(3) 24-hydroxylase, mitochondrial (Homo sapiens, UniProt Q07973, M416T) (Q07973 36-514 M416T limits assumed): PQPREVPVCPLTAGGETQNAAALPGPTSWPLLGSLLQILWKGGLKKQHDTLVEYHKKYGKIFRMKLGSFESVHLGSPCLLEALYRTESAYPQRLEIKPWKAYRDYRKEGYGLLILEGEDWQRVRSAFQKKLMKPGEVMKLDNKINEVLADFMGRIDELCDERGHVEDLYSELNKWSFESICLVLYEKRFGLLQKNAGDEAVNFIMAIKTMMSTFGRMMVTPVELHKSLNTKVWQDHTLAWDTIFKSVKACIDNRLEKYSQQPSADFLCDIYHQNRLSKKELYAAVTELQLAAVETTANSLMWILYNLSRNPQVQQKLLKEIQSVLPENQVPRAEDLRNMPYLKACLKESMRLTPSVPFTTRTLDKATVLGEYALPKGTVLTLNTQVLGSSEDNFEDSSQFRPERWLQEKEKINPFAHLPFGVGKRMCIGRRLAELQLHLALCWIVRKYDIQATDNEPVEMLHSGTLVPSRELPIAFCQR
Sequence of 1,25-dihydroxyvitamin D(3) 24-hydroxylase, mitochondrial (Homo sapiens, UniProt Q07973, L148F) (Q07973 36-514 L148F limits assumed): as the sequence (Q07973 36-514 M416T limits assumed) above, with L113F, T381M counted along it

As a reminder, the IC50 is the concentration needed to halve the response being measured. As to `COc1ccc2c(c1)CCC(Cc1ccccc1CCc1ccccc1)C2=O` (stereo not given), the IC50 in data set [1] worked out at 25.6 µM. Moreover, the “inhibition (INH)” value in data set [2] and in data set [3] was “Active” throughout. For the compound `COc1ccc2c(c1)CC/C(=C\c1ccccc1-c1ccccc1)C2=O`, the IC50 in data set [1] was determined as 111 µM. Consider `COc1ccc2c(c1)CC/C(=C\c1ccccc1/C=C/c1ccccc1)C2=O`, for which the IC50 in data set [1] stood at 5.08 µM; in data set [4], 5.69 µM. For `COc1ccc2c(c1)CCC(Cc1ccccc1C(F)(F)F)C2=O` (stereo not given), the figures for the IC50 in data set [1] and in data set [4] were 2.08 µM and 5.34 µM, respectively. The matching figures for `CCc1ccccc1CC1CCc2cc(OC)ccc2C1=O` (stereo not given): 1.92 µM and 8.23 µM. The corresponding values for `COc1ccc2c(c1)CCC(Cc1ccccc1Br)C2=O` (stereo not given) are 16.3 µM and 0.059 µM.

In data set [1], `COc1ccc2c(c1)CCC(Cc1ccccc1-c1ccccc1)C2=O` (stereo not given) gave an IC50 of 128 µM.

As to `COc1ccc2c(c1)CCC(Cc1ccccc1/C=C/c1ccccc1)C2=O` (stereo not given), half-maximal inhibition in data set [1] (IC50) was put at 343 µM.

With `COc1ccc2c(c1)CC/C(=C\c1ccccc1C(F)(F)F)C2=O`, inhibition in data set [1] was half-maximal at 11.2 µM (IC50).

Take `CCc1ccccc1/C=C1\CCc2cc(OC)ccc2C1=O`: the IC50 in data set [1] came to 10.8 µM.

Compound `COc1ccc2c(c1)CC/C(=C\c1ccccc1C)C2=O` had an IC50 in data set [1] of 480 µM. In data set [1], `COc1ccc2c(c1)CCC(Cc1ccccc1C)C2=O` (stereo not given) showed an IC50 of 127 µM. Take `COc1ccc2c(c1)CC/C(=C\c1ccccc1Br)C2=O`: the results for the IC50 in data set [1] and in data set [4] were 122 µM and 4.33 µM, respectively.

These data come from ChEMBL document CHEMBL1250470, “Synthesis and CYP24A1 inhibitory activity of (E)-2-(2-substituted benzylidene)- and 2-(2-substituted benzyl)-6-methoxy-tetralones” (Eur J Med Chem, 2010).
